Series [1] can be described thus: folding enthalpy; higher = less favourable; fluorescence melt of hairpins on a sequencing array, two-state fit. As to conditions: sodium 0.088 M. Summed up:
(§1)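 Hairpins were imaged by Cy3 fluorescence on a sequenced MiSeq flow cell with annealed Cy3 and quencher oligos, in 50 mM Na-HEPES pH 8.0, 25 mM NaCl, in 2.5 °C steps up to 60 °C. Bootstrapped two-state fits of normalised signals gave melting temperature and folding enthalpy. Four replicates were combined by inverse variance, and fitted temperatures were raised by 9.35 °C to match UV melts.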

Series [2] in a line: melting temperature; fluorescence melt of hairpins on a sequencing array, two-state fit, raised by 9.35 °C to match UV melts. The settings on record: sodium 0.088 M. A digest of the protocol: as §1

On to GTGTATCGAAAGATTCAC (((.(((....))).))), for which, in series [1], the folding enthalpy was -36.9 kcal/mol. Also, in series [2], the Tm is 44.7 °C.

On to GCTATCGAAAGATAAGC ((((((....))).))), for which the folding enthalpy in series [1] was -26.7 kcal/mol. Moreover, in series [2], the Tm is 45 °C.

Turning to GATCTAAGATAGATC ((((((...)))))), the folding enthalpy in series [1] is -20.6 kcal/mol. Moreover, in series [2], the Tm is 37.9 °C.

With GAAGCTGGAAACAGCCTC ((.((((....)))).)), the folding enthalpy in series [1] is -13.8 kcal/mol. Besides, the Tm in series [2] worked out at 32.6 °C.

Consider GCCCTCGAAAGAGACGGC ((((((....)))..))), for which the folding enthalpy in series [1] is -25.3 kcal/mol. For the same sequence, in series [2], the Tm came to 44.8 °C.

For the sequence GAATAACGAAAGTTTTTC (((.(((....))).))), in series [1], the folding enthalpy was -28.6 kcal/mol. Moreover, the Tm in series [2] came out at 32 °C.

For the sequence GCGCTTCGAAAGAAACGC (((.(((....))).))), in series [1], the folding enthalpy is -38.8 kcal/mol. Moreover, in series [2], the Tm is 54.5 °C.

Turning to GGACCCGAAAGGGTATCC ((((((....)))..))), the folding enthalpy in series [1] is -11 kcal/mol. Moreover, the Tm in series [2] stood at 38.9 °C.

For GAGTCCGGAAACGGACCC (.(((((....))))).), the folding enthalpy in series [1] is -9.42 kcal/mol. For the same sequence, the Tm in series [2] stood at 46.2 °C.

GCGAGGAGTCGC ((((....)))): in series [1], the folding enthalpy is -13.4 kcal/mol. The Tm in series [2] was determined as 52.8 °C.

Regarding GCAGATGGAAACGTCTGC (((((.(....).))))), in series [1], the folding enthalpy is -45.2 kcal/mol. The Tm in series [2] is 53.2 °C.

Consider GAGTGCGAAAGCATGCTC ((((((....)))..))), for which, in series [1], the folding enthalpy is -15 kcal/mol. Moreover, the Tm in series [2] was 43.4 °C.

As to GTCACGGAAACGTGAC ((((((....)))))), the folding enthalpy in series [1] is -34.4 kcal/mol. Besides, in series [2], the Tm came to 69.2 °C.

Take GATCACGGAAACGCGATC ((((.((....)).)))): the folding enthalpy in series [1] is -34.3 kcal/mol. Moreover, in series [2], the Tm worked out at 48.2 °C.

For the sequence GATCGAGCGTTCGATC ((((((....)))))), the folding enthalpy in series [1] was -45.4 kcal/mol. Further, the Tm in series [2] came to 52.1 °C.

For the sequence GCCCCCGGAAACGAGGGC ((((.((....)).)))), the folding enthalpy in series [1] is -28.1 kcal/mol. The Tm in series [2] was 56 °C.

Consider GGGTGCCGAAAGGCTCCC (((.(((....))).))), for which the folding enthalpy in series [1] was -20.6 kcal/mol. For the same sequence, the Tm in series [2] came to 69.1 °C.

On to CCTGGGAAACCAGG (((((....))))), for which the folding enthalpy in series [1] was -19.5 kcal/mol. Moreover, in series [2], the Tm came out at 55 °C.

GATCGCTTTCGCGATC ((((((....)))))): the folding enthalpy in series [1] was -38.4 kcal/mol. Further, the Tm in series [2] stood at 67.4 °C.

Consider GAGAGGGGAAACTCTCTC (((((.(....).))))), for which the folding enthalpy in series [1] was -26.2 kcal/mol. The Tm in series [2] was 49.4 °C.

For the sequence CGCGGAACGTCCGCG ((((((...)))))), in series [1], the folding enthalpy is -39.5 kcal/mol. For the same sequence, the Tm in series [2] was 60.5 °C.

As to GATTCCCGAAAGGGGATC (((.(((....))).))), the folding enthalpy in series [1] is -36.3 kcal/mol. Moreover, the Tm in series [2] was 57.3 °C.

For GATCGCCTATGCGATC ((((((....)))))), the folding enthalpy in series [1] is -31.6 kcal/mol. Further, in series [2], the Tm was 68.1 °C.

For the sequence GAGGGGGGAAACCCCCCC (.(((((....))))).), the folding enthalpy in series [1] is -8.39 kcal/mol. In addition, in series [2], the Tm worked out at 52.5 °C.

As to GCATTGCGAAAGCCAAGC ((.(.((....)).).)), the folding enthalpy in series [1] was -9.84 kcal/mol. Besides, the Tm in series [2] was determined as 28.6 °C.

Take GATCGCCTGTGCGATC ((((((....)))))): in series [1], the folding enthalpy is -36.7 kcal/mol. The Tm in series [2] came to 66.8 °C.

GATCCTGCAGAGGATC ((((((....)))))): the folding enthalpy in series [1] was -39.5 kcal/mol. Further, in series [2], the Tm stood at 56 °C.

Consider GATCAGATACCTGATC ((((((....)))))), for which the folding enthalpy in series [1] was -36.7 kcal/mol. Moreover, the Tm in series [2] amounted to 48 °C.

Turning to GAGCTGCCGAAAGGCCTC (((..(((....)))))), the folding enthalpy in series [1] is -11.3 kcal/mol. Also, the Tm in series [2] was found to be 32.7 °C.

Regarding GACTTGAAAAAGTC (((((....))))), the folding enthalpy in series [1] is -26.7 kcal/mol. Further, the Tm in series [2] stood at 44.5 °C.

For GACGGTGGAAACATCGTC ((((.((....)).)))), the folding enthalpy in series [1] is -43.6 kcal/mol. In series [2], the Tm stood at 53.7 °C.

For the sequence GTCGAGGGAAACCTCAAC ((.((((....)))).)), the folding enthalpy in series [1] is -18.1 kcal/mol. In series [2], the Tm came out at 36.5 °C.

Regarding GCACAGCGAAAGCGGGGC ((.(.((....)).).)), the folding enthalpy in series [1] is -34.6 kcal/mol. Besides, the Tm in series [2] is 65.9 °C.

In the case of GGACCTGGAAACAGATCC (((.(((....))).))), the folding enthalpy in series [1] is -28.7 kcal/mol. In series [2], the Tm was found to be 40.2 °C.

With GCCCACGAAAGTGGCGGC ((((((....)))..))), the folding enthalpy in series [1] is -14 kcal/mol. Besides, the Tm in series [2] came to 57.6 °C.

For GTCTTAGGAAACTGAGAC ((((.((....)).)))), the folding enthalpy in series [1] was -30.7 kcal/mol. Also, the Tm in series [2] stood at 40.9 °C.

Consider GATCTCAATAGAGATC ((((((....)))))), for which, in series [1], the folding enthalpy is -38.5 kcal/mol. Besides, in series [2], the Tm amounted to 53.3 °C.

(Values after the array DNA melting data of Ke et al. (doi:10.1101/2024.01.08.574731).)
